Assays:
Rattus norvegicus = test: Antiarrhythmic activity in aconitine-intoxicated iv dosed Ivanovas rat assessed as inhibition of ventricular dysfunction; assay type: functional, Heart
Method in brief: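 Male Ivanovas rats (300–350 g) were anaesthetised with urethane 1.25 g/kg ip. Compound was given iv at 5 mg/kg 5 min before saphenous vein infusion of aconitine ([…], 0.1 ml/min). Lead II ECG was recorded every 30 s. Read-out was aconitine per 100 g causing ventricular extrasystoles, tachycardia and fibrillation versus untreated controls. Used 24 rats/compound; Student's t-test.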

Mus musculus = test: Antianxiety activity in ip dosed Albino mouse assessed as increase in locomotor activity after 30 mins relative to Diazepam; assay type: functional
[1] = Acute toxicity in rat; assay type: organism-based; conditions: in vivo

Compound	LD100 increase (Rattus norvegicus)	Ratio (Mus musculus)	LD50 [1]
N#Cc1c(NC(=S)NC(=O)c2ccccc2)sc2c1CCCC2	84%	10	175 mg/kg
COc1cccc(NC(=O)c2c(N)sc3c2CCCC3)c1		4	121 mg/kg
COc1cccc(-n2nnc3sc4c(c3c2=O)CCCC4)c1	75%	4	124 mg/kg
N#Cc1c(N)sc2c1CCCC2		1	152 mg/kg
N#Cc1c(NC(=O)CCl)sc2c1CCCC2	73.1%	3	194 mg/kg
COc1cccc(-n2c(=S)[nH]c3sc4c(c3c2=O)CCCC4)c1	76%	3	210 mg/kg
COc1cccc(NC(=O)c2c(NC(=O)c3ccccc3)sc3c2CCCC3)c1	67.9%	2	236 mg/kg
COc1cccc(NC(=O)c2c(NC(=O)/C=C/c3ccccc3)sc3c2CCCC3)c1	74.6%	5	276 mg/kg
COc1cccc(-n2c(-c3ccccc3)nc3sc4c(c3c2=O)CCCC4)c1	70.1%	5	136 mg/kg
COc1cccc(-n2c(/C=C/c3ccccc3)nc3sc4c(c3c2=O)CCCC4)c1	82%	7	243 mg/kg
N#Cc1c(NC(=O)/C=C/c2ccccc2)sc2c1CCCC2	77.5%	5	186 mg/kg
N=c1oc(-c2ccccc2)nc2sc3c(c12)CCCC3	68.15%	3	224 mg/kg
N=c1oc(/C=C/c2ccccc2)nc2sc3c(c12)CCCC3	80.1%	6	244 mg/kg
N#Cc1c(-n2c(O)csc2=N)sc2c1CCCC2	82.1%	12	274 mg/kg
N#Cc1c(N2C(=O)C=CC2=O)sc2c1CCCC2		3	234 mg/kg
N=c1c2c3c(sc2nc(S)n1C(=O)c1ccccc1)CCCC3	84.3%	5	221 mg/kg
N#Cc1c(/N=C/c2ccccc2)sc2c1CCCC2	73.6%	2	246 mg/kg
N#Cc1c(N2C(=S)N=C(c3ccccc3)OC2c2ccccc2)sc2c1CCCC2 (centres undefined)	84%	16	297 mg/kg
O=C1CC2(CCCC2)CC(=O)N1CCCCN1CCN(c2ncccn2)CC1 [BUSPIRONE]			113 mg/kg
CCN(CC)CC(=O)Nc1c(C)cccc1C [LIDOCAINE]	65%		
CCN(CC)CCNC(=O)c1ccc(N)cc1 [PROCAINAMIDE]	65%		

Reference: ChEMBL document CHEMBL1629505, “Antiarrhythmic, serotonin antagonist and antianxiety activities of novel substituted thiophene derivatives synthesized from 2-amino-4,5,6,7-tetrahydro-N-phenylbenzo[b]thiophene-3-carboxamide” (Eur J Med Chem, 2010)
